For test [1], the system named is Rattus norvegicus. The experiment in a line: Inhibition of galactitol accumulation in sciatic nerve of rats, by 159 mg/kg of compound; NS means Not Significant. Also on record: dose 159 mg/kg. The test is classed as functional, organism-based. In short, it runs like this:
(§1)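 Rats were fed 20% galactose chow for 4 days with drug, at the dose given in mg/kg. Galactitol was measured in lens and sciatic nerve, and percent inhibition was calculated against galactosemic control rats.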

Test [2] concerns the target Aldo-keto reductase family 1 member B1 (Bos taurus, UniProt P16116). The experiment in a line: In vitro inhibition of bovine lens aldose reductase.
The target of test [3] is T1, Aldo-keto reductase family 1 member B1 (Rattus norvegicus, UniProt P07943). The experiment in a line: Inhibition of aldose reductase (or polyol accumulation) in isolated rat sciatic nerve by compound at 10E-5 M concentration; IA means Not Active. The test is classed as tissue-based. In short, it runs like this:
(§2)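 Isolated rat sciatic nerve incubated in vitro with compound, with polyol accumulation as read-out. Percent inhibition of polyol accumulation recorded at 1 × 10⁻⁵ M.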

Test [4] has as its system Rattus norvegicus. The experiment in a line: Inhibition of galactitol accumulation in lens of rats, by 159 mg/kg of compound; NS means Not Significant. The test is classed as functional, organism-based. Also on record: dose 159 mg/kg. The settings on record: Lens of camera-type eye. In short, it runs like this:
as §1

Test [5] concerns the target T1, Aldo-keto reductase family 1 member B1. The experiment in a line: Inhibition of aldose reductase (or polyol accumulation) in isolated rat sciatic nerve by compound at 10e-5 M concentration. The test is classed as tissue-based. In short, it runs like this: as §2
The target is the same in test [6]. The experiment in a line: Inhibition of aldose reductase (or polyol accumulation) in isolated rat sciatic nerve by compound at (10E-5) M concentration. The class given is tissue-based. A digest of the protocol: as §2
The test system of test [7] is Rattus norvegicus. The experiment in a line: Inhibition of galactitol accumulation in lens of rats, by 76 mg/kg of compound; NS=Not significant. Also noted: dose 76 mg/kg. To be noted: Lens of camera-type eye. The class given is functional, organism-based. A digest of the protocol:
as §1

From ChEMBL document CHEMBL1124439, “Computer-assisted design and synthesis of novel aldose reductase inhibitors” (J Med Chem, 1989) come the findings set out here.

The source made the active and inactive calls. The rule behind the calls is not given here.

Consider `CN(CC(=O)O)C(=S)c1cccc2ccccc12`, for which the inhibition entry in the test on Rattus norvegicus [1] and with Rattus norvegicus [4] was “inactive” throughout. In addition, the IC50 in test [2] is 730 nM; in test [3], “Not Active”.
As to `COc1ccc2c(C(=S)N(C)CC(=O)O)cccc2c1C(F)(F)F` [TOLRESTAT], it took 540 nM to reach half-maximal inhibition in test [5] (IC50).
For `CC1=C(CC(=O)O)c2cccc3cccc(c23)C1=O`, the figures for the IC50 in test [6] and in test [2] were 2500 nM and 240 nM, respectively. Also, the inhibition entry with Rattus norvegicus [7] is “inactive”.

By IC50 is commonly meant the midpoint of a concentration-inhibition curve. Read a high IC50 as lower potency.
